Measurements reported in ChEMBL document CHEMBL4837245, “Discovery of VU6028418: A Highly Selective and Orally Bioavailable M4 Muscarinic Acetylcholine Receptor Antagonist” (ACS Med Chem Lett, 2021).

Key:
[1] = Elimination half life in Sprague-Dawley rat at 1 mg/kg, iv measured upto 24 hrs by LC-MS/MS analysis; type: ADME, organism-based; details: in vivo, read-out: beta t1/2 (converted)
Procedure, shortened: (§1)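 Single iv and oral (suspension) dosing; iv/po doses 1/10 mg/kg in SD rat, 1/3 mg/kg in CD-1 mouse and beagle dog. Plasma PK parameters are means from two to three animals per species.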

[2] = Oral bioavailability in Beagle dog at 3 mg/kg measured upto 24 hrs by LC-MS/MS analysis; type: ADME, organism-based, Canis lupus familiaris; details: in vivo; procedure, shortened: as §1
[3] = molecular target: T1, Voltage-gated inwardly rectifying potassium channel KCNH2 (Homo sapiens, UniProt Q12809); experiment: Inhibition of human ERG tail current by electrophysiological assay relative to control
T1 sequence (Q12809 whole entry): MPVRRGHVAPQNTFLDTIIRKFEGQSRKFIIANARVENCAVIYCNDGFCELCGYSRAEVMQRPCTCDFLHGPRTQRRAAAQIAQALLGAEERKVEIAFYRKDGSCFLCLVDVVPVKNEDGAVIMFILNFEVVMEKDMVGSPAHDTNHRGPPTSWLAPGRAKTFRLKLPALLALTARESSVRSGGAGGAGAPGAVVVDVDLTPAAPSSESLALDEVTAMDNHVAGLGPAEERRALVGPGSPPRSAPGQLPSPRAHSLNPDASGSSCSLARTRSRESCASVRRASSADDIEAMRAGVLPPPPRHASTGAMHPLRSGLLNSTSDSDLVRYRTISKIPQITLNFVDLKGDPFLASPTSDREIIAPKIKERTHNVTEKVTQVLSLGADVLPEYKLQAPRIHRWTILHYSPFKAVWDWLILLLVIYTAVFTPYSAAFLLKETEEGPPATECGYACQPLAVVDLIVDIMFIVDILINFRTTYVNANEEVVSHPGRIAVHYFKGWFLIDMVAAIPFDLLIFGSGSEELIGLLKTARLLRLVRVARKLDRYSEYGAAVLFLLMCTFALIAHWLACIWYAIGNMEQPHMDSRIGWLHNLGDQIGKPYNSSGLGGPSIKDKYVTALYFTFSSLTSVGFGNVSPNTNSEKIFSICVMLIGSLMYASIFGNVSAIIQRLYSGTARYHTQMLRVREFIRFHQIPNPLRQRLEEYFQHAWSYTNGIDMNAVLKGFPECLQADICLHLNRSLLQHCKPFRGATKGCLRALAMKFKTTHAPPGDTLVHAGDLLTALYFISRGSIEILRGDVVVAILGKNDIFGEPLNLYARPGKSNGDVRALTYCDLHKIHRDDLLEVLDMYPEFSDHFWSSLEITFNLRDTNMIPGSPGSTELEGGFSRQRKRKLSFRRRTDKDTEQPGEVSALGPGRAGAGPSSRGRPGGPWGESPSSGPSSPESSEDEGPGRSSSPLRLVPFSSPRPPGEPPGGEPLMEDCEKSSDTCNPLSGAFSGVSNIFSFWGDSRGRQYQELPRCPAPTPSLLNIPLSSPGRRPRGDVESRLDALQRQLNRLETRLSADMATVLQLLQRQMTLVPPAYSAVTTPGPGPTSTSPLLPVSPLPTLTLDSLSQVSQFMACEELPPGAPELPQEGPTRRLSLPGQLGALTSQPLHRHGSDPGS
Procedure, shortened: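 HEK cells, whole-cell electrophysiology. hERG tail current recorded at −40 mV after a depolarizing step to +30 mV; n = 3.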

[4] = Tmax in Beagle dog at 3 mg/kg, po measured upto 24 hrs by LC-MS/MS analysis; type: ADME, organism-based, Canis lupus familiaris; details: in vivo
Procedure, shortened: (§2)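 Pharmacokinetics in Sprague-Dawley rat, CD-1 mouse and beagle dog. Intravenous dose was 1 mg/kg in each species. Oral doses were given as a suspension: 10 mg/kg in rat, 3 mg/kg in mouse and dog. Each parameter is the mean of two to three animals.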

[5] = Ratio of free drug concentration in brain to plasma of rat at 1 mg/kg, po after 1 hr; type: ADME, organism-based
Procedure, shortened: (§3)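 At the end of the catalepsy study, 1 h after a 1 mg/kg oral dose in rats, total brain/plasma (Kp) and unbound brain/plasma (Kp,uu) ratios were determined.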

[6] = Cmax in CD-1 mouse at 3 mg/kg, po measured upto 24 hrs by LC-MS/MS analysis; type: ADME, organism-based; design: route oral, dose 3 mg/kg, time <=24; details: in vivo; procedure, shortened: as §1
[7] = test system: P-gp (human); experiment: Efflux ratio of apparent permeability basolateral to apical over apical to basolateral side at human P-gp in MDCK-MDR1 cells; type: ADME, cell-based, Canis lupus familiaris; details: dog
Procedure, shortened: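 MDCK cell monolayers overexpressing MDR1 (P-gp). Efflux ratio taken as Papp(B-to-A)/Papp(A-to-B).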

[8] = Clearance in CD-1 mouse plasma at 1.0 mg/kg, iv measured upto 24 hrs by LC-MS/MS analysis; type: ADME, organism-based; procedure, shortened: as §1
[9] = molecular target: T2, CYP1A2 (Homo sapiens, UniProt P05177); experiment: Induction of CYP1A2 in human hepatocytes; type: ADME, cell-based, Hepatocyte
T2 sequence (P05177 whole entry): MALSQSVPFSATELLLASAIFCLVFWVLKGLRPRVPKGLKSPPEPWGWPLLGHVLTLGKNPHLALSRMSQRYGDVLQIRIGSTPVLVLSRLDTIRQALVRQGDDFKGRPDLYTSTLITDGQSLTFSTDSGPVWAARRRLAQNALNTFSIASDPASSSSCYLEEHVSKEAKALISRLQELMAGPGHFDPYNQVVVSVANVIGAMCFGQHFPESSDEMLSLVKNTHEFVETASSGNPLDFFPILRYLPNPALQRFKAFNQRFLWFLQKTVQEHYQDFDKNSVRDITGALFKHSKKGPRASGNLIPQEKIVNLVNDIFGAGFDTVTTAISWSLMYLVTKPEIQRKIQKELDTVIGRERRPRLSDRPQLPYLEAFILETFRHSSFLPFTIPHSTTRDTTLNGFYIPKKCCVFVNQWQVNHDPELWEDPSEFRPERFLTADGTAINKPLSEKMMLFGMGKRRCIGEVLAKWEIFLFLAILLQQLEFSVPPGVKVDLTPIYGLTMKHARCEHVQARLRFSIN

[10] = molecular target: T3, CYP3A4 (Homo sapiens, UniProt P08684); experiment: Induction of CYP3A4 in human hepatocytes relative to control; type: ADME, cell-based, Hepatocyte
T3 sequence (P08684 whole entry): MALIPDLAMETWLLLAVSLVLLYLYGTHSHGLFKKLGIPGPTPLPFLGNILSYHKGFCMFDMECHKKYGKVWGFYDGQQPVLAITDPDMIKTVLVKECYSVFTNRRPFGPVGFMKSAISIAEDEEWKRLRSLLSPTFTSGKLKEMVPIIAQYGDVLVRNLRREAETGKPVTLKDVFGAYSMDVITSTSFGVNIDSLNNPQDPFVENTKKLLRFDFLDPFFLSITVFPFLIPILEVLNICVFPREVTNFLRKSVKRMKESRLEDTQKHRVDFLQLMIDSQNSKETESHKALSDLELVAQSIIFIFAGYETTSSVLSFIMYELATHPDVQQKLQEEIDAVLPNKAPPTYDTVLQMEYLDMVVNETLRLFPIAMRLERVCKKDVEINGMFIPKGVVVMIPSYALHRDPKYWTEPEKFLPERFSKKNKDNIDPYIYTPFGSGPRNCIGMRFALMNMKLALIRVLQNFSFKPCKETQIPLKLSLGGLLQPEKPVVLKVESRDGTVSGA

[11] = molecular target: T3, CYP3A4; experiment: Inhibition of CYP3A4 in human liver microsomes using midazolam as substrate preincubated for 15 mins followed by NADPH addition and measured after 8 mins by LC-MS/MS analysis; type: ADME; details: human, liver microsomes, probe midazolam; time 23 min; read-out: INH
Procedure, shortened: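 Cocktail CYP450 inhibition assay run in human liver microsomes.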

[12] = molecular target: CYP2B6 (Homo sapiens, UniProt P20813); experiment: Induction of CYP2B6 in human hepatocytes relative to control; type: ADME, cell-based, Hepatocyte
CYP2B6, sequence (P20813 whole entry): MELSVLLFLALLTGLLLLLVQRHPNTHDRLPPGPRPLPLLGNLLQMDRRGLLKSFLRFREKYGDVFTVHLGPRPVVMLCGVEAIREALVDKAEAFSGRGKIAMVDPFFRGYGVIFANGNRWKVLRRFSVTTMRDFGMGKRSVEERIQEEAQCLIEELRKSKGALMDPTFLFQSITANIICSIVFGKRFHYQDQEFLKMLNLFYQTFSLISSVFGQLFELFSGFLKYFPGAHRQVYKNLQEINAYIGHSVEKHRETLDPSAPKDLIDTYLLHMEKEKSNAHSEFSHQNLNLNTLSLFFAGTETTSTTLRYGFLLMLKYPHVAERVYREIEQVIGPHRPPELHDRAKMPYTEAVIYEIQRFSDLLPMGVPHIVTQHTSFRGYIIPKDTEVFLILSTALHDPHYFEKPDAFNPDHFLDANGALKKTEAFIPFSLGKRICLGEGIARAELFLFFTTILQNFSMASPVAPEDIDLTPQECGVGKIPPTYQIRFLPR

[13] = molecular target: Cytochrome P450 2C9 (Homo sapiens, UniProt P11712); experiment: Time dependent inhibition of CYP2C9 (unknown origin); type: ADME
Cytochrome P450 2C9, sequence (P11712 whole entry): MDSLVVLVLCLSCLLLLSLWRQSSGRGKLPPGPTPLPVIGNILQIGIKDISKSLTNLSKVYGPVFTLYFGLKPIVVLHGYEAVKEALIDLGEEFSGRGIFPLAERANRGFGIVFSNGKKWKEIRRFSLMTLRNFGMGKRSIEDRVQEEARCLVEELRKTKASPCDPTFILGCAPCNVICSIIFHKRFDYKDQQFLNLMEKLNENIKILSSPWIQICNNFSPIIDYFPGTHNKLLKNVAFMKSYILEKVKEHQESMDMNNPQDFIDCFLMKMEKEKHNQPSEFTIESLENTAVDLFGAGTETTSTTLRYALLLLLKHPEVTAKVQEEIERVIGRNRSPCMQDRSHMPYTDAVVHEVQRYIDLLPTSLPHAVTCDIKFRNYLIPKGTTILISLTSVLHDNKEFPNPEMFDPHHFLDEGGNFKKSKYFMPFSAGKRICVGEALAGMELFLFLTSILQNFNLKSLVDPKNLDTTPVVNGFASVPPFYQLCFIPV

[14] = test system: Rattus norvegicus; experiment: Effect on haloperidol-induced catalepsy in rat assessed as reduction in mean latency to withdraw at 0.3 mg/kg, po (reference value: 43.4 +/- 4.3 sec); type: functional
Procedure, shortened: (§4)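 Rat haloperidol-induced catalepsy model with oral test dosing at 0.3, 1 and 3 mg/kg alongside vehicle-treated controls. Read-out is latency to withdraw, also expressed as % reversal of catalepsy. Groups compared by ANOVA.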

[15] = test system: Rattus norvegicus; experiment: Reversal of haloperidol-induced catalepsy in rat at 3 mg/kg, po relative to control; type: functional; procedure, shortened: as §4
[16] = molecular target: T1, Voltage-gated inwardly rectifying potassium channel KCNH2; experiment: Inhibition of human ERG by patch clamp assay
[17] = Volume of distribution at steady state in Sprague-Dawley rat at 1.0 mg/kg, iv measured upto 24 hrs by LC-MS/MS analysis; type: ADME, organism-based; details: in vivo, read-out: Vdss; procedure, shortened: as §2
[18] = Elimination half life in Beagle dog at 1 mg/kg, iv measured upto 24 hrs by LC-MS/MS analysis; type: ADME, organism-based, Canis lupus familiaris; details: in vivo, read-out: beta t1/2 (converted); procedure, shortened: as §1
[19] = molecular target: Muscarinic acetylcholine receptor M3 (Homo sapiens, UniProt P20309); experiment: Antagonist activity at human muscarinic M3 receptor expressed in CHO cells co-expressing Gqi5 assessed as inhibition of acetylcholine-induced calcium mobilization; type: functional
Muscarinic acetylcholine receptor M3, sequence (P20309 whole entry): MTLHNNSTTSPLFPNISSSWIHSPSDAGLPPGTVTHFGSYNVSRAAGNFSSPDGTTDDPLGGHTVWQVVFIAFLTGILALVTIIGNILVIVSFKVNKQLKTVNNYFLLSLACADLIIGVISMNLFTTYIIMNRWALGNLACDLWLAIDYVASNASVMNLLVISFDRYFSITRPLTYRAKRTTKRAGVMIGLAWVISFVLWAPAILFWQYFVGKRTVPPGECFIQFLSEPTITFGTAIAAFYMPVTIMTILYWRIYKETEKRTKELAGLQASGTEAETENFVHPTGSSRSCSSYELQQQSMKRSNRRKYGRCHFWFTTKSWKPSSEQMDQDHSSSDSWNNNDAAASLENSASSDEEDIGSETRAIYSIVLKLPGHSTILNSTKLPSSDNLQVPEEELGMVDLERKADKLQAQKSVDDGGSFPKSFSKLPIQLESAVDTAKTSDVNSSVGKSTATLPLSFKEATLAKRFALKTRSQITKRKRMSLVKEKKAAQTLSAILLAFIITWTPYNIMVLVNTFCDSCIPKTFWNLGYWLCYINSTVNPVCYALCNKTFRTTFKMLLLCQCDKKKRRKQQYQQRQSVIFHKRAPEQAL
Procedure, shortened: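 CHO cells stably transfected with the given human mAChR subtype. Compound added before an EC80 concentration of acetylcholine; antagonism read as calcium mobilization. One independent determination in triplicate.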

[20] = Ratio of drug concentration in brain to plasma of rat at 1 mg/kg, po after 1 hr; type: ADME, organism-based; procedure, shortened: as §3
[21] = molecular target: T2, CYP1A2; experiment: Induction of CYP1A2 in human hepatocytes relative to control; type: ADME, cell-based, Hepatocyte
[22] = test system: Rattus norvegicus; experiment: Reversal of haloperidol-induced catalepsy in rat at 1.0 mg/kg, po relative to control; type: functional; procedure, shortened: as §4
[23] = Ratio of free drug concentration in brain to plasma of Sprague-Dawley rat at 1 mg/kg, iv; type: ADME, organism-based; details: read-out: K(p,uu,brain)
[24] = AUC (0 to infinity) in Sprague-Dawley rat at 10 mg/kg, po measured upto 24 hrs by LC-MS/MS analysis; type: ADME, organism-based; design: route oral, dose 10 mg/kg, time <=24; details: in vivo; procedure, shortened: as §1
[25] = Antagonist activity at human muscarinic acetylcholine M4 receptor expressed in CHO cells assessed as inhibition of acetylcholine-induced calcium mobilization relative to control; type: cell-based; design: concentration or dose not given beside the values; details: concentration not given here
Procedure, shortened: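 CHO cells stably transfected with human M4 were pretreated with the compound, then stimulated with an EC80 concentration of acetylcholine. The response was read as calcium mobilization, and IC50 was derived from the concentration-response. Each experiment was run in triplicate.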

[26] = Clearance in Sprague-Dawley rat plasma at 1.0 mg/kg, iv measured upto 24 hrs by LC-MS/MS analysis; type: ADME, organism-based; procedure, shortened: as §1
[27] = Tmax in Sprague-Dawley rat at 10 mg/kg, po measured upto 24 hrs by LC-MS/MS analysis; type: ADME, organism-based; details: in vivo; procedure, shortened: as §2
[28] = Ratio of free drug concentration in CSF to plasma of Sprague-Dawley rat at 1 mg/kg, iv; type: ADME, organism-based
[29] = Oral bioavailability in Sprague-Dawley rat at 10 mg/kg measured upto 24 hrs by LC-MS/MS analysis; type: ADME, organism-based; details: in vivo; procedure, shortened: as §1

With `Fc1cc(F)c(F)c(-c2ccc(N[C@H]3C[C@@H]4CN(CC5CCOCC5)C[C@@H]4C3)nn2)c1` the half-life [1] was 780 min, the bioavailability [2] was 86% and the “inhibition (INH)” value [3] was 94%. For the same molecule, the Tmax [4] was 17 h, the Kp uu at 1 h [5] was 0.32 and the Cmax [6] was 181 ng/mL. For the same molecule, the efflux ratio [7] was 8.9, the clearance [8] was 17 mL/min/kg and the EC50 [9] was 1900 nM. It also gave an Emax [10] of 2.1%, an IC50 at 8 min [11] greater than 30 µM and an Emax [12] of 2.1%. It also gave an IC50 [13] greater than 100 µM, an Activity [14] of 32 s and an Activity [15] of 65.2%. The IC50 [16] was 431 nM, the Vd [17] was 6.7 L/kg and the half-life [18] was 900 min. For the same molecule, the IC50 [19] was greater than 10 µM, the Kp at 1 h [20] was 3.4 and the Emax [21] was 2.1%. It also gave an Activity [22] of 50.9%, a Kp uu [23] of 0.61 and an AUC [24] of 30000 ng·h/mL. It also gave an inhibition [25] of 3%, an inhibition ([25]; tested as the 2H-labelled form) of 3% and a clearance [26] of 6.1 mL/min/kg. It also gave a Tmax [27] of 1.5 h, a Kp uu [28] of 0.24 and a bioavailability [29] of no less than 100%.
